PKA-R2B activ = activates the human PKA-R2B holoenzyme complex; P22694+P31323; PKA-R2B holoenzyme dissociation, Cy5-IP20 fluorescence polarization; R2B truncated from residue 108, S112A mutant; 0% DMSO only, 100% 113 µM cGMP; activation, % at 11.4 µM; 0.079% of 340,000 active; AID 504700;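 active means activation above a cutoff set at the mean over all compounds plus 3 SD, cut at about 18% in these data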;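 further: higher means more holoenzyme dissociation and a rise in polarization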
Target sequence (P31323 whole entry, looked up, other chains not shown, the tested form may be a part): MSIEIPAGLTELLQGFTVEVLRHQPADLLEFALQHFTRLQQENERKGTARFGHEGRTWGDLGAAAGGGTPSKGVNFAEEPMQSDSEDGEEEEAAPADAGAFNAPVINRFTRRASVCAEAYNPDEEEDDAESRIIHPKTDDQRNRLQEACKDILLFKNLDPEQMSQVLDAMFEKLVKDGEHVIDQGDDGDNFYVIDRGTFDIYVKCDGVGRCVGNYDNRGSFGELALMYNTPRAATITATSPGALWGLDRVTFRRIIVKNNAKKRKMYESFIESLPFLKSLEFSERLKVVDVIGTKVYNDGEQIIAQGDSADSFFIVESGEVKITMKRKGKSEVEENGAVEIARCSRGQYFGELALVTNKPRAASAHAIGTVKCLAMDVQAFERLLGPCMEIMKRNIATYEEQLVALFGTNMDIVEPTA
HKDC1 inh = inhibitors of human hexokinase HKDC1 | Q2TB90 | recombinant HKDC1, G6PDH/diaphorase resazurin coupled fluorescence | inhibition, % at 20 µM | 0.16% of 340,000 active;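 active means inhibition above about 35% when tested at 20 µM, limit read from the data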;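 further: plate controls were DMSO wells with enzyme for no effect and DMSO wells lacking enzyme for full effect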
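Material – in-house recombinant HK5 (HKDC1) enzyme · Quantity – HKDC1 at 5 µg/mL · Buffer or medium – pH 8.0 Tris buffer with 10 mM MgCl2 · Reagent – glucose with 1 mM ATP · Dosing – single 20 µM dose · Times – reaction time 90 min, room temperature, protected from light · Technique – resorufin fluorescence at 613 nm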
PfGluPho inh = PfG6PD (Plasmodium falciparum) enzyme inhibition | AID 504690 | inhibition, % at 20 µM | PfGluPho enzyme, NADPH resazurin-diaphorase fluorescence | 0.78% of 350,000 active;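 active means inhibition reaching at least a set limit at 20 µM in the primary screen, cut at about 59% in these data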;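 further: 0% = DMSO wells with substrate and 100% = DMSO wells lacking glucose-6-phosphate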
PKA-R1A activ = PKA-R1A complex activation; AID 504707; activation, % at 11.4 µM; 0.083% of 340,000 active; P00514+P68181; PKA-R1A dissociation, Cy5-IP20 fluorescence polarization; scaled: DMSO 0%, 113 µM cGMP 100%;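 active means percent activation above the mean of all tested compounds plus 3 SD, cut at about 19% in these data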;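 further: higher means more PKAc released from R1A so a rise in polarization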
T cell modulator = T cell immune modulators affecting CD8 T cell-vesicle binding | 2C CD8+ T cell-vesicle binding, flow cytometry; active compounds read low | response (vesicle binding), % at 7 µM | 0.068% of 330,000 active;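 active means response, share of CD8 T cells binding vesicles, and their 90th percentile fluorescence all below set limits, cut at about 80% in these data, passing the limit was not always enough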;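 further: values below 100% mean blocked vesicle binding to the CD8+ T cells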
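incubation = binding step 1.5 h, 37 °C, antibody labelling 20 min, ice | test system = 2C mouse CD8+ T cells | read-out basis = percent CD8+ FL2 mean versus row control | controls = Peptide-free naked vesicles (low) and QL9 vesicles with 0.7% DMSO vehicle (high) | detection = flow cytometry of vesicle-bound cells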
ATG4B inhibitor = inhibitors of human ATG4B cysteine protease. AID 504462. Q9Y4P1. inhibition, % at 8.33 µM. 0.51% of 340,000 active. ATG4B cleavage of LC3-PLA2, NBD-HPC fluorescence, 1 h; in the data active means inhibition above about 40%
HKDC1 act conf2 = HKDC1 (human) activation, single-dose confirmed; shares compounds with HKDC1 inh; recombinant HKDC1, G6PDH/diaphorase resazurin fluorescence; active compounds read low; inhibition, % at 20 µM; 14% of 740 active;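 active means inhibition at or below a set negative limit, negative inhibition meaning the enzyme was activated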
ATG4B conf = confirmation of human ATG4B inhibitors; inhibition, % at 8.33 µM; shares compounds with ATG4B inhibitor; ATG4B protease fluorescent substrate cleavage assay; 92% of 320 active; in the data active means inhibition above about 39%
PLA2 counter = PLA2 (human) inhibition in ATG4B counter-screen | inhibition, % at 8.33 µM | purified PLA2, NBD-C6-HPC fluorescence, 45 min | 66% of 1,600 active | shares compounds with ATG4B inhibitor; in the data active means inhibition above about 50%
Target sequence (P04054 whole entry, looked up): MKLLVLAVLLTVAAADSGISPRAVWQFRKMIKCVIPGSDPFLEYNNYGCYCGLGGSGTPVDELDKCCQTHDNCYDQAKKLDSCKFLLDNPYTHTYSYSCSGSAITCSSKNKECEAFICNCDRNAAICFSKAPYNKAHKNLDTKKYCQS
PfGluPho conf = PfG6PD inhibition, single-dose confirmed; shares compounds with PfGluPho inh; recombinant PfGluPho, NADPH-diaphorase-resazurin fluorescence; inhibition, % at 20 µM; 34% of 2,400 active;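 active means inhibition of at least 50% at 20 µM in any single replicate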;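 further: 0% = DMSO with substrate and 100% = DMSO lacking glucose-6-phosphate substrate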
Diaph ctr 10uM = diaphorase inhibition or oxidation at 10 uM NADPH; shares compounds with PfGluPho inh; diaphorase-coupled resazurin reduction, fluorescence, NADPH 10 uM; inhibition, % at 20 µM; 39% of 820 active;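 active means average inhibition reaching 50% or more with the compound at 20 µM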;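 further: resorufin red fluorescence formed as diaphorase reduces resazurin using NADPH; 0% = DMSO with enzyme and 100% = DMSO without enzyme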
Diaphorase 30uM = diaphorase inhibition or oxidation at 30 uM NADPH. inhibition, % at 20 µM. Diaphorase/resazurin coupled assay, resorufin fluorescence. 29% of 820 active. shares compounds with PfGluPho inh. AID 504863;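 active means inhibition averaging 50% or more, tested at 20 µM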;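 further: 0% = DMSO with enzyme and 100% = DMSO wells lacking diaphorase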
Active calls of the source: *; / = no result shown. Only some compounds are listed: those with a hit (about 1.6% of all), similar ones and a draw of the others.

SMILES	PKA-R2B activ	HKDC1 inh	PfGluPho inh	PKA-R1A activ	T cell modulator	ATG4B inhibitor	HKDC1 act conf2	others
O=C1CN=C(c2ccccc2)c2cc(Br)ccc2N1	4.6	-6.8	-10.2	-3.6	251.2	-3.6	/
N#CC12CNCC1CN=N2 (configuration not stated)	-11.1	-1.3	4.8	-4.6	32.6	-0.9	/
O=C1CC=C2C3CC4N(CCC45c4ccccc4N1C25)CC3=CCO (configuration not stated)	-12.2	-4.2	4.5	0.3	/	-4.8	/
CCC(C)/C=C(C)/C=C/C1=CC2=C(Cl)C(=O)C(C)(OC(C)=O)C(=O)C2=CO1 (configuration not stated)	11.9	20.2	-32.5	-1.5	387.9	4.4	/
CC(N)Cc1cn(Cc2ccccc2)c2ccccc12 (configuration not stated)	-14.2	-5.4	7.0	-6.5	226.5	-2.9	/
O=C(O)CC1OCC=C2CN3CCC45C6=CC(=O)C(=O)C([N+](=O)[O-])=C6NC4C1C2CC35 (configuration not stated)	-3.5	42.5*	106.9*	-4.3	354.8	7.3	28.5	PfGluPho conf=105.2*;Diaph ctr 10uM=91.2*;Diaphorase 30uM=96.5*
O=c1c2ccccc2[se]n1-c1ccccc1	1.0	-115.9	126.9*	0.4	516.7	7.7	5.0	PfGluPho conf=112.7*;Diaph ctr 10uM=-22.7;Diaphorase 30uM=-4.6
CC1(C)C(C(=O)N2CCN(c3ccc(Cl)cc3)CC2)C1(C)C	0.6	-4.8	4.1	-8.7	/	-7.8	/
COc1ccc(OC)c(N2C(=O)/C(=C/c3ccco3)C(=O)NC2=S)c1	/	82.3*	18.9	/	365.7	87.1*	77.4
CC[C@H](C)/C=C(C)/C=C/C1=CC2=C(Cl)C(=O)[C@@](C)(OC(C)=O)C(=O)C2=CO1	-7.7	62.8*	20.1	-1.7	358.4	66.6*	45.8
Oc1c(Br)c(Br)c(Br)c(Br)c1Br	5.2	16.1	-9.9	9.5	499.7	60.2*	/	PLA2 counter=62.2*
CCN(CC)c1ccc(N=Cc2c(O)n(Cc3ccco3)c(=O)[nH]c2=O)cc1	-6.5	-2.2	11.1	-8.1	327.4	1.4	/
N#CC1=C(N)Oc2c(c(=O)sc3ccccc23)C1c1ccncc1 (configuration not stated)	-3.2	-57.7	-39.2	-3.1	248.3	4.0	-22.4
COc1cc(/C=C/c2nc3ccccc3c(=O)n2-c2ccc(O)cc2)ccc1O	-4.6	6.1	31.9	-0.2	193.6	-24.9	/
COC(=O)C1=C(c2ccc(F)cc2F)C[C@@H]2CC[C@H]1N2C(=O)NC(C)C	-3.4	-0.8	-7.6	-2.8	761.5	2.1	/
Cc1ccccc1C(=O)N1Cc2ccccc2-n2nncc2C1	4.2	/	-14.0	1.4	/	/	/
c1ccc(N2[C@@H]3CC[C@H]2c2ccccc2C3)cc1	-7.4	/	-0.1	1.1	/	/	/
Cc1cc(/C=C2\C(=O)NC(=O)N(c3ccc(Cl)cc3)C2=O)c(C)n1-c1sc2c(c1C#N)CCCC2	-0.2	68.9*	10.4	-8.5	170.6	43.3*	56.4	ATG4B conf=63.0*;PLA2 counter=19.4
O=C(O)CC1OCC=C2CN3CCC45c6ccccc6NC4C1C2CC35 (configuration not stated)	2.3	-5.1	-14.3	-8.3	60.3	-3.1	/
CCOC(=O)c1c(-n2c(C)cc(/C=C3\C(=O)NC(=O)N(C)C3=O)c2C)sc2c1CCCC2	-10.5	51.2*	-13.1	-9.1	336.2	26.8	34.0
O=C1NC(=S)N(c2ccc(F)cc2)C(=O)/C1=C\c1ccoc1	6.7	50.9*	10.7	0.7	/	85.4*	55.2
N#CC(C#N)=Cc1ccc(C=C(C#N)C#N)cc1	-2.2	37.6*	18.0	0.2	/	9.6	-4.5
Cn1c(=O)c2c(nc(N/N=C/c3c(O)n(C4CCCCC4)c(=S)[nH]c3=O)n2C)n(C)c1=O	0.1	-46.3	11.4	-4.1	103.7	-5.8	-49.5*
COc1ccc(CCNC(C)CCc2ccc(OC)cc2)cc1 (configuration not stated)	-10.8	-3.6	-12.4	4.5	265.9	-0.3	/
C=C1C[C@@H]2[C@H](CC[C@]3(C)C(=O)CC[C@@H]23)[C@@]2(C)C=CC(=O)C=C12	/	/	/	/	367.7	/	/
SMILES	PKA-R2B activ	HKDC1 inh	PfGluPho inh	PKA-R1A activ	T cell modulator	ATG4B inhibitor	HKDC1 act conf2	others
NC(=O)c1ccc(N=Cc2c(O)n(Cc3ccco3)c(=O)[nH]c2=O)cc1	-4.5	36.2*	25.4	-10.3	186.6	4.9	-16.8
COC(=O)C1=C(C(=O)OC)SC2(S1)C(C(=O)OC)=C(C(=O)OC)Sc1c2ssc1=O	-4.5	-108.7	86.4*	-4.4	/	2.5	-88.9*	PfGluPho conf=60.3*;Diaph ctr 10uM=-2.4;Diaphorase 30uM=-3.3
O=C(CCc1ccccc1)N1C[C@H]2C[C@@H](C1)c1cccc(=O)n1C2	-1.6	-4.6	2.2	-5.1	133.3	-12.9	/
CN1CC[C@@]2(C)c3cc(O)ccc3N(C)[C@@H]12	-11.6	33.5	83.2*	-12.7	/	1.8	17.4	PfGluPho conf=103.6*;Diaph ctr 10uM=74.3*;Diaphorase 30uM=47.8
O=C1NC(=S)N(c2ccc(F)cc2)C(=O)/C1=C/c1ccco1	/	/	/	/	271.0	/	/
Cc1ccc2c(C)c3ccc4ccccc4c3c[n+]2c1	-0.7	-52.8	-28.9	7.4	/	0.1	-65.5*
CCC1CN1P(=O)(c1ccccc1)N1CC1CC (configuration not stated)	-10.3	-13.1	5.8	5.5	/	-4.4	/
O=C(C(=O)N1CCOCC1)c1cn(Cc2ccccc2F)c2ccccc12	0.3	-3.3	2.9	-10.3	384.2	-1.8	/
Oc1c(Br)cc(Br)cc1Br	-1.3	3.2	6.0	1.1	727.0	1.4	/
COC(=O)C1CN(C#N)N(c2ccc(Cl)cc2)C12c1ccccc1-c1ccccc12 (configuration not stated)	-3.0	87.2*	28.6	3.9	182.8	0.8	73.6

From PubChem
